Results reported in ChEMBL document CHEMBL3751740, “New MKLP-2 inhibitors in the paprotrain series: Design, synthesis and biological evaluations” (Bioorg Med Chem, 2016).

Tests used:
[1] = biological target: Centromere-associated protein E (Homo sapiens) (UniProt Q02224); experiment: Inhibition of porcine brain microtubule-stimulated human recombinant GST-tagged CENP-E ATPase activity at 15 uM by microplate reader in presence of Mg2+ ATP relative to control
Outline: (§1)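 Each kinesin motor domain was tested against MT-stimulated ATPase at 22 °C in triplicate, with compounds at 15 µM. Buffer was 7.5 mM PIPES-NaOH pH 7.0 with MgCl2, Taxol, ELIPA reagents and 1.25 mg/mL MTs. Reactions were started with 1 mM Mg2+ATP and read kinetically at 360 nm. Monastrol and AMP-PNP (1 mM) were the controls.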

[2] = biological target: T1, Kinesin-like protein KIFC3 (Homo sapiens) (UniProt Q9BVG8); experiment: Inhibition of porcine brain microtubule-stimulated human recombinant GST-tagged KIFC3 ATPase activity at 15 uM by microplate reader in presence of Mg2+ ATP relative to control; outline: as §1
T1 sequence (whole entry): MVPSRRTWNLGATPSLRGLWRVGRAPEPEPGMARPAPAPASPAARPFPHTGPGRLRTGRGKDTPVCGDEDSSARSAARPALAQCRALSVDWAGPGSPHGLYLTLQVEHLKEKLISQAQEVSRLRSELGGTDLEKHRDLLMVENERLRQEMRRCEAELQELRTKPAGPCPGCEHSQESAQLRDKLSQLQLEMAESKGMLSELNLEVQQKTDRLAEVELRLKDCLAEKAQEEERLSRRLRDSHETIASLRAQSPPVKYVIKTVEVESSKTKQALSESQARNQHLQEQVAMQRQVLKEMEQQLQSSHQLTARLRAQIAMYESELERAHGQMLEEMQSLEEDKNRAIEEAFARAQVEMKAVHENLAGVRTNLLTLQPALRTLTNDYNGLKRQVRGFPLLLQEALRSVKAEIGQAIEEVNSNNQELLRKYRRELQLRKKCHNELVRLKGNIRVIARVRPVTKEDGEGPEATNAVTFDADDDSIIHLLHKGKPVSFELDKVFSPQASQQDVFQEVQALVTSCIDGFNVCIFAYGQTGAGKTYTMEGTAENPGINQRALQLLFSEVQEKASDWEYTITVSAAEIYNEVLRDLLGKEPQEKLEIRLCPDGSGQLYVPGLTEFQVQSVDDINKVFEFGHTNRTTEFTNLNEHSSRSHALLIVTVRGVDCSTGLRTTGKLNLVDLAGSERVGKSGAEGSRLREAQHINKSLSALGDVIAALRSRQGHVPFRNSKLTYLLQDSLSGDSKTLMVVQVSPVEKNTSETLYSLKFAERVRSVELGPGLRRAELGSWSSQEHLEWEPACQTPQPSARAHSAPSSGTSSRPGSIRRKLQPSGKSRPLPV

[3] = biological target: T2, Kinesin-like protein KIF3C (Homo sapiens) (UniProt O14782); experiment: Inhibition of porcine brain microtubule-stimulated human recombinant GST-tagged KIF3C ATPase activity at 15 uM by microplate reader in presence of Mg2+ ATP relative to control; outline: as §1
T2 sequence (whole entry): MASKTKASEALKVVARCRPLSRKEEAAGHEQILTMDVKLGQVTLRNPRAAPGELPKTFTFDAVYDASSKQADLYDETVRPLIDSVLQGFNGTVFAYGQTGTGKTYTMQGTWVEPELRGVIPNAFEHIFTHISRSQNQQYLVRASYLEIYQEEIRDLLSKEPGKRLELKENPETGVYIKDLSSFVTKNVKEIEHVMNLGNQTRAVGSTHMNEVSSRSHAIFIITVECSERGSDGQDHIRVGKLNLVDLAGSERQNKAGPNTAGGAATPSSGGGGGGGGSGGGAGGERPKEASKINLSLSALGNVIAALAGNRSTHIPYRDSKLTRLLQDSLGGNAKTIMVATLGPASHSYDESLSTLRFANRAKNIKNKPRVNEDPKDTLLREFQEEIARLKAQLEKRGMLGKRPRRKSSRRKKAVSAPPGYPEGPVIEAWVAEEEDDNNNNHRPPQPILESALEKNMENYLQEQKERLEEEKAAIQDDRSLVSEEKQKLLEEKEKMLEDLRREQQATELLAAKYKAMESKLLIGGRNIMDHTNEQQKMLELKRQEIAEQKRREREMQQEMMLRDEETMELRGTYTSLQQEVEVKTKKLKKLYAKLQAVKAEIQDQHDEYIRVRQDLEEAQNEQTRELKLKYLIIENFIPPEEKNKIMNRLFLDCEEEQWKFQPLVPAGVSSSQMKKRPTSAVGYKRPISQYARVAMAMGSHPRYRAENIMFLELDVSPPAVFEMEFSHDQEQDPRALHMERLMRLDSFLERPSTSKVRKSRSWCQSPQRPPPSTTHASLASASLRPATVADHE

[4] = biological target: T3, Kinesin-1 heavy chain (Homo sapiens) (UniProt P33176); experiment: Inhibition of porcine brain microtubule-stimulated human recombinant GST-tagged Kif5B ATPase activity at 15 uM by microplate reader in presence of Mg2+ ATP relative to control; outline: as §1
T3 sequence (whole entry): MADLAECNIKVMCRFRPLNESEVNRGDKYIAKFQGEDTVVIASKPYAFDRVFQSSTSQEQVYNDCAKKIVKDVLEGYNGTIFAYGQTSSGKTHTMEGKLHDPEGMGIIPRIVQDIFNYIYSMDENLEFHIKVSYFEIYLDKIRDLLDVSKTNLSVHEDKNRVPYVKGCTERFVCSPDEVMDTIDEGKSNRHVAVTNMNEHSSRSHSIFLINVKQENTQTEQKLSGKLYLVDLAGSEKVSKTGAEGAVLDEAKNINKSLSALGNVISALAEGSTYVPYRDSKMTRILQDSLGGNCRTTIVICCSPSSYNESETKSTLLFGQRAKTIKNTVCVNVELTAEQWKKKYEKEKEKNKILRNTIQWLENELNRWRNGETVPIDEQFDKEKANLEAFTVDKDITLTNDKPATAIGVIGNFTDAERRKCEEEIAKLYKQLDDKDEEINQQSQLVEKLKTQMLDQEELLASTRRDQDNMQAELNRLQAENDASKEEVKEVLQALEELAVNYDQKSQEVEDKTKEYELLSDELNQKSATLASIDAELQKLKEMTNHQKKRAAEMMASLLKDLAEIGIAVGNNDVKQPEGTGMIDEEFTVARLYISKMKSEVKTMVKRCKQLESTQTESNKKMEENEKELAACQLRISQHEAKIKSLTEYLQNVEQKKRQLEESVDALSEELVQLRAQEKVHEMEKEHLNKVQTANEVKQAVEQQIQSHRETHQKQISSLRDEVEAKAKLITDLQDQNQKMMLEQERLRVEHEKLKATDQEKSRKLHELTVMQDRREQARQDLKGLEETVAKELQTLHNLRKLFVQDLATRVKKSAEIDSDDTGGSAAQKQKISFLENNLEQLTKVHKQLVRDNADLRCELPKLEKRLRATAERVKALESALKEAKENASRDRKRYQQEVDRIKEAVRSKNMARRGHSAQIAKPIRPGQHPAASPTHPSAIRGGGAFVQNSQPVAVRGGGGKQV

Centromere-associated protein E (Homo sapiens), sequence (Q02224 whole entry, the tested form may be a part): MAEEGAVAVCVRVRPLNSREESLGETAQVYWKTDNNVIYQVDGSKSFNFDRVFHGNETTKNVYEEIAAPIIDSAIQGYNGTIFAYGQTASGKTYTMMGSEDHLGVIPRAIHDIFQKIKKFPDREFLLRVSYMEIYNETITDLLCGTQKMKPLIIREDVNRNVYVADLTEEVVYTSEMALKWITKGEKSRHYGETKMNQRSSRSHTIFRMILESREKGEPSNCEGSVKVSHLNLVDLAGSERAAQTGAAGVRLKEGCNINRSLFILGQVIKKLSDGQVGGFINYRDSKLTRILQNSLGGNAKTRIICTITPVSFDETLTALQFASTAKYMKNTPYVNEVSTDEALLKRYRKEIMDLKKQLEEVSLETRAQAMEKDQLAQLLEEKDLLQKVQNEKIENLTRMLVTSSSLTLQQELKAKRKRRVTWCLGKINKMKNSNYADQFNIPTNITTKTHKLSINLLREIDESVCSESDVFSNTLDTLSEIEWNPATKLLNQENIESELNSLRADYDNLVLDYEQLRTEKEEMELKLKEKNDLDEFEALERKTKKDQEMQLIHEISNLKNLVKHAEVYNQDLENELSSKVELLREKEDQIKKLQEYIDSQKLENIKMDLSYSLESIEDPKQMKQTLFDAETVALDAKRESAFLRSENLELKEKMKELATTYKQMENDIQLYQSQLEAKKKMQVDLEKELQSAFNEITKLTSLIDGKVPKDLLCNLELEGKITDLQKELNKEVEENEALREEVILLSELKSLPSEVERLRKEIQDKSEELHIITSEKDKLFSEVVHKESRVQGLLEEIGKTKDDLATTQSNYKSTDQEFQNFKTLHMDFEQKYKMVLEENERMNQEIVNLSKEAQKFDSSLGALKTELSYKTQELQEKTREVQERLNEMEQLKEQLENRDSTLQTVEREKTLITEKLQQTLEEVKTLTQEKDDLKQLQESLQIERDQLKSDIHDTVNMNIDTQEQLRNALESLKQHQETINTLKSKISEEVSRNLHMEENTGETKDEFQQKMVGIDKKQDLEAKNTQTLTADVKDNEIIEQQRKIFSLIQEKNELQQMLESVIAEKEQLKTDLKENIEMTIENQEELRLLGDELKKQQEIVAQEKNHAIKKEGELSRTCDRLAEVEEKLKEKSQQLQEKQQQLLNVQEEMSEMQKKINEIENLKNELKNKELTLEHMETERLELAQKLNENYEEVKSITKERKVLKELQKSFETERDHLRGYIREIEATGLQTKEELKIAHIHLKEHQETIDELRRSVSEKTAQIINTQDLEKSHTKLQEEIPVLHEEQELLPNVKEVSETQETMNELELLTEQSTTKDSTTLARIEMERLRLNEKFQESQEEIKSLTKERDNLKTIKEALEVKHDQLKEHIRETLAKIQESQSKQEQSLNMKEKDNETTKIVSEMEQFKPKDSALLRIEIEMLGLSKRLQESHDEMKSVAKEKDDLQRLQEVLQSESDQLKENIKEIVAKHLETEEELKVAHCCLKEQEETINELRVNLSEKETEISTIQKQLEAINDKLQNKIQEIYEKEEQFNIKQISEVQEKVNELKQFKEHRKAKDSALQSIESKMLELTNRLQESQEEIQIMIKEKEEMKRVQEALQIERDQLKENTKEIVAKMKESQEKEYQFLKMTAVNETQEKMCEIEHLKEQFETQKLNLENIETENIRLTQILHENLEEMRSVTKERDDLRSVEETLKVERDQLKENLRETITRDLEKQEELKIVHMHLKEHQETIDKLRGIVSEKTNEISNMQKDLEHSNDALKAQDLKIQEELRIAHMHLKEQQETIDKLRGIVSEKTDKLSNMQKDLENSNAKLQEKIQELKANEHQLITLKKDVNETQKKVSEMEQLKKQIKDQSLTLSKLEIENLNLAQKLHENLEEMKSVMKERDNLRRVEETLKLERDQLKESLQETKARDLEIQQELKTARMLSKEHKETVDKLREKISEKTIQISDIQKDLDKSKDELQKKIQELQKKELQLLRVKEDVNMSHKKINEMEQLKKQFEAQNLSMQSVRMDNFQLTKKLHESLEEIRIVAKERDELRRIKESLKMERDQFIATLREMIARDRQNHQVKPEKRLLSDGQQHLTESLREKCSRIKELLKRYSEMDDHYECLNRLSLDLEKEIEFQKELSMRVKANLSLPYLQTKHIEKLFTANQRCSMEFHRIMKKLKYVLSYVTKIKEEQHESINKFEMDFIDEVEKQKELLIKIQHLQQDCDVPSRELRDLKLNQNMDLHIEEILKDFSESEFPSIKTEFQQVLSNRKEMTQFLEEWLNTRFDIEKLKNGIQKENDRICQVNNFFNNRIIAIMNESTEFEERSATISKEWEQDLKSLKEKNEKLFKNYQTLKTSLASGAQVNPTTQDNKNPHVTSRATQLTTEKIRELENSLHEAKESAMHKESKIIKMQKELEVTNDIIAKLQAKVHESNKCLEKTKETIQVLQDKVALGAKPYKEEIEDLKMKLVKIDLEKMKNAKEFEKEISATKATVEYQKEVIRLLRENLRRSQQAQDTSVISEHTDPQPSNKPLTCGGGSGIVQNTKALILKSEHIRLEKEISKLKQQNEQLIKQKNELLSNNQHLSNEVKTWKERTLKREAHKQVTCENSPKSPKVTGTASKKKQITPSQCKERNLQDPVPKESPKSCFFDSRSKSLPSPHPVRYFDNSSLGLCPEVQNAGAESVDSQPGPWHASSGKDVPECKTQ

inhibition [1] [%]	inhibition [2] [%]	inhibition [3] [%]	inhibition [4] [%]	Structure (SMILES)
< 20	< 20	< 20	< 20	COc1ccc2c(/C(C#N)=C/c3cccnc3)c[nH]c2c1
< 20	< 20	< 20	< 20	N#C/C(=C\c1ccc2c(c1)OCO2)c1c[nH]c2ccccc12

Second part, the compound before the results:

Structure (SMILES)	inhibition [1] [%]	inhibition [2] [%]	inhibition [3] [%]	inhibition [4] [%]
CCOC(=O)C1=C(C)NC(=S)NC1c1cccc(O)c1 (centres undefined)	< 20	< 20	< 20	< 20
COc1ccc2[nH]cc(/C(C#N)=C/c3cccnc3)c2c1	< 20	< 20	< 20	< 20
COc1cccc2[nH]cc(/C(C#N)=C/c3cccnc3)c12	< 20	< 20	< 20	< 20
N#C/C(=C\c1cccnc1)c1c[nH]c2ccc(OCc3ccccc3)cc12	< 20	< 20	< 20	< 20
